# Source: PubChem (several laboratories)
# E coli WT exp = growth inhibitors of wild-type E. coli, primary screen, strain BW25113, expanded library, OD600. AID 710, 2007. OD600 absorbance. 98,000 tested, 0.15% active. growth inhibition, % at 100 µM;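 active = growth inhibition above about 50% at one test dose, limit read from the data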;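 also: growth measured after 20 h incubation at 37 °C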
# PostGolgi yeast = phenotypic screen on post-Golgi transport, primary screen; post-Golgi transport phenotypic cell assay; inhibition, % at 10 µM; 98,000 tested, 0.9% active;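 also: yeast cells grown in 1536-well plates; yeast grown about 18 h at 30C before absorbance read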
# Cav3 T inh = Cav3.2 calcium influx blockers – cell-based, Fluo-4 calcium fluorescence, FDSS, MLSMR library, primary screen; Voltage-dependent T-type calcium channel subunit alpha-1H (Homo sapiens), O95180; Cav3.2-expressing cells; active compounds read low; B-score at 10 µM; 100,000 tested, 4% active; AID 449739, 2010;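 active = single-dose well whose peak fluorescence ratio is a statistical outlier from its plate by either plate-standardised score or position-corrected B-score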
# Ecoli tolC = growth inhibitors of E. coli tolC mutant, primary screen, strain BW25113 ΔtolC::kan, 384-well. OD615. growth inhibition, % at 10 µM (by protocol). 65,000 tested, 2.2% active;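 active = growth inhibition at or above a cutoff equal to the mean over every tested compound plus 3 SD, cut at about 60% in these data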;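 also: growth measured after 20 h incubation at 37 °C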
#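 signal = optical density read at 615 nm | test system = E. coli ΔtolC::kan strain BW25113 | timing = 20 h compound exposure of bacteria at 37 °C | buffer or medium = LB medium plus 50 µg/mL kanamycin | compound dosing = 10 µM final, single dose | evaluation = % inhibition of E. coli growth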
# PostGolgi ctrl = growth inhibition of yeast control strain, primary screen, counter-screen for post-Golgi transport modulator project. efflux-deficient yeast background strain, growth absorbance A615, 16 h. inhibition, % at 10 µM. 98,000 tested, 5% active
# Pyk2 oligo antag = antagonists of Pyk2 self-association, primary screen, Q293 cells, FERM NanoBiT luminescence, HTS | active compounds read low | 99,000 tested, 0.83% active | AID 1347419, 2020 | Protein-tyrosine kinase 2-beta (Homo sapiens), Q14289 | z-score (the deposit names both 25 µM and 10 µM);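 active = Z-score of -3 or lower, scaled per plate to the spread of control and sample wells; inactive = z-score above -3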;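 also: negative z-score means lost luminescence so less FERM oligomerization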
# An asterisk follows results filed as active; . = not tested or not shown. This is a sample that favours compounds with a hit; in the whole collection about 8.7% have one here. Rule as the data show it, unless noted: active = inhibition above about 30%; inactive = the rest.
SMILES,E coli WT exp,PostGolgi yeast,Cav3 T inh,Ecoli tolC,PostGolgi ctrl,Pyk2 oligo antag
COc1ccc(S(=O)(=O)NCc2ccc(C)cc2)cc1,0,-3,-0.0041,.,12,-0.36
O=C(OCc1ccc2c(c1)OCO2)c1ccc(S(=O)(=O)N2CCCC2)cc1,-11,-4,-0.59,37,17,0.16
CC1CCCCN1c1nc(-c2ccncc2)nc2ccccc12 (stereo not drawn),5,17,-3,100*,73*,-1.2
NC(=O)c1cc(N)ccc1N1CCCC1,7,1,-0.00079,-10,32*,-0.88
N#Cc1c(NC(=O)CSc2ccccn2)oc(-c2ccccc2)c1-c1ccccc1,-5,-8,-6.4*,.,23,-1.5
Cc1nn(-c2cc(N3CCCCCC3)ccc2[N+](=O)[O-])c(=O)c2ccccc12,-12,1,0.0084,.,5,-4.1*
Cc1noc(C)c1CSc1nc2ccccc2c(=O)n1-c1ccc(Cl)cc1,-15,-6,-2.9,.,38*,-0.86
Cc1cc(C)n(-c2nc(NCCO)c3c4c(sc3n2)CCCC4)n1,-1,0,-0.61,54,21,1.1
Cc1ccc(/C=N\Nc2cn[nH]c(=O)c2Cl)cc1,-2,-3,-5.3*,.,-1,0.82
CCC(C)c1ccc(NC(=S)NCc2cccs2)cc1 (stereo not drawn),-3,-10,-3.2*,.,7,-0.43
Clc1ccc(-n2nnnc2-c2ccccc2)cc1,4,17,0.24,5,8,-0.05
CC(=O)n1nc(-c2ccccc2)nc1NCc1ccc(F)cc1,0,-19,-4.6*,3,-1,0.57
CN(C)S(=O)(=O)c1ccc(C(=O)Nc2ccnn2C2CCCCC2)cc1,1,-3,0.84,-1,-1,0.86
CS(=O)(=O)c1ccc(-c2cc(Br)sc2-c2ccc(F)cc2)cc1,.,.,-3.7,.,.,.
Cc1cc(C)n2nc(C(=O)NCc3ccccc3)cc2n1,4,43*,0.29,1,3,-0.43
CC(C)(C)c1ccc(/C=N/NC(=O)Cc2c[nH]c3ccccc23)cc1,-6,0,-2.5,.,12,-2.5
COc1ccc(/C(O)=C2/C(=O)C(=O)N(CCCN(C)C)C2c2ccc(C)o2)cc1Cl (stereo not drawn),2,16,0.78,5,-2,.
COc1ccc(C2c3c(-c4cc(Cl)c(C)cc4O)n[nH]c3C(=O)N2Cc2cccnc2)cc1OC (stereo not drawn),-1,10,1.2,53,5,-3.9*
CCOC(=O)C1C(c2cccc(Cl)c2Cl)NC(=O)NC1(O)C(F)(F)F (stereo not drawn),-3,4,-0.059,-5,4,-0.56
COC(=O)CN1CCN(C(c2ccccc2)c2ccccc2)CC1,6,2,1.3,5,5,-0.53
CC(NC(=O)CCC(=O)NC(C)C1COc2ccccc2O1)C1COc2ccccc2O1 (stereo not drawn),-10,-4,-8.8*,12,0,1.2
Cc1nc(N2CCN(C(=O)c3ccco3)CC2)c2c3c(sc2n1)CCC3,-3,-4,0.29,26,4,4.3
Cc1ccc(N(CC(=O)NCCSCc2ccco2)S(C)(=O)=O)cc1,2,-13,0.3,.,-1,0.76
CN1CCN(Cc2nc3c(c(=O)n(C)c(=O)n3C)n2CCc2ccccc2)CC1,.,.,.,-8,.,.
CC(C)c1cc(Br)ccc1OCCCN1C(=O)NC(C)(C)C1=O,-6,-4,-1.7,.,38*,-1.6
SMILES,E coli WT exp,PostGolgi yeast,Cav3 T inh,Ecoli tolC,PostGolgi ctrl,Pyk2 oligo antag
COc1cccc(CN2C(=O)c3cccc(N)c3C2=O)c1,.,.,.,.,.,-1
N#CC1=C(SCc2ccccc2Cl)NC(=O)C(C(N)=O)C1 (stereo not drawn),4,-12,0.02,-14,-1,-0.13
Cc1ccc(Sc2nnc(Cc3ccccc3)c3ccccc23)cc1,-6,9,-3.9,.,34*,-1.7
Cc1cc(SCC#N)n2nc(C)c(-c3ccccc3)c2n1,26,16,0.8,61*,15,-0.18
O=C(c1ccccc1)C(CCC(CN1CCOCC1)C(=O)c1ccccc1)CN1CCOCC1 (stereo not drawn),8,-1,2.7,13,41*,-1.6
Cc1cc(C)c(NC(=O)CSc2nnc(-c3ccncc3)n2Cc2ccco2)c(Cl)c1,3,1,1.2,5,3,0.28
Cn1ccnc1Sc1nc2ccccc2nc1NS(=O)(=O)c1ccccc1,6,-1,-1.3,5,0,-0.17
COc1ccc(OC)c(NC(=O)C2CCN(Cc3cnn(-c4ccccc4)c3-n3cccc3)CC2)c1,-10,4,-8.7*,.,-5,-1.3
CCOc1cc(C(=S)N2CCCCC2)ccc1OS(=O)(=O)c1ccc(Br)cc1,-5,1,-4.9*,.,1,0.1
C(=C\c1ccccc1)/CN1CCN(c2ncnc3c2oc2ccccc23)CC1,-6,21,-2,100*,31*,0.52
O=C(O)CCCC(=O)Nc1ccc(C(=O)NCc2cccnc2)cc1,4,-15,1,-11,36*,2.4
Clc1ccc(CN(Cc2ccccc2)C(c2cccs2)c2nnnn2C2CCCC2)cc1 (stereo not drawn),-4,5,-2.1,.,0,0.6
Cc1cc(C)c(C#N)c(SCS(=O)Cc2ccc(Cl)cc2)n1 (stereo not drawn),-15,9,-2.1,49,38*,-2.5
CCCCOc1ccc(/C=N/NC(=O)c2csc(C)c2C)cc1,-7,-2,-2.2,.,35*,-2
CCCc1ccc(OCC(=O)O)cc1,-3,0,0.57,1,2,1.3
CCCC1S/C(=N/N=C/c2ccc(OC)cc2)N(Cc2ccc(OC)cc2)C1=O (stereo not drawn),-21,-7,-3.7*,.,1,-0.3
CCC(c1nnnn1Cc1cccs1)N1CCN(c2nc3ccccc3s2)CC1 (stereo not drawn),-9,10,-3.3,19,32*,-2.7
COC(=O)[C@H](Cc1ccccc1)NC(=O)NCc1cccs1,13,3,0.4,.,2,-0.02
Cc1cc(C)c(C#N)c(SCS(=O)Cc2ccccc2)n1 (stereo not drawn),5,-2,-0.45,55,-1,-1.8
CCO[C@@H]1OC(C(N)=O)=C[C@H](c2ccc3c(c2)OCO3)[C@H]1CCCO,.,.,0.33,.,.,.
Cc1sc2nc(CN(C(=O)NC3CCCCC3)C3CCCC3)[nH]c(=O)c2c1C,.,.,-0.013,.,.,-2
CC(C)(C)n1nnnc1C(c1cccs1)N(Cc1ccccc1)Cc1cccnc1 (stereo not drawn),-9,13,-4.6*,80*,28,-4.2*
O=C(CSc1nnc(C2COc3ccccc3O2)o1)N1CCCc2ccccc21 (stereo not drawn),-18,-4,-10*,14,27,-0.88
O=C(CCC1CCCCC1)Nc1c2c(nn1-c1ccc(F)cc1)CS(=O)C2 (stereo not drawn),0,-4,-1.1,20,20,1.1
